Screens from PubChem BioAssay.
Fibroblast inh = blocks proliferation of human lung fibroblasts; viability, % at 10 µM; 85,000 tested, 1.1% active; LL 47 human lung fibroblast viability, ATP luminescence; hits give low values;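 active = viability at or below 50% in the single dose screen; inactive = viability above 50%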;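 also: compound exposure lasted 72 h before the ATP readout; 100% = median luminescence of untreated cell-only wells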
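Benchmarks: Cell-only wells, no compound | Test system: LL 47 human lung fibroblasts, passage 12 or lower | Input: 1,150 cells/well | Measured by: CellTiter-Glo luminescence measuring cellular ATP | Medium: IMEM, 15% FBS supplement | Schedule: Overnight attachment after seeding, then 72 h compound exposure at 37 °C | Doses: Compound addition at 0.1% DMSO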
H69AR inhibit = blocks growth of human H69AR lung tumor cells; AID 598; viability, % at 10 µM; H69AR lung tumor viability, ATP luminescence, 72 h; hits give low values; 85,000 tested, 6% active;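 active = viability at or below 40%; inactive = viability above 40%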;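 also: multidrug resistant small cell line overexpressing MRP-1 efflux transporter; 100% = mean luminescence of untreated control wells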
HCT116 bCat-KO = beta-catenin-lacking colon tumor cell growth suppression; HCT116 beta-catenin knockout viability, CellTiter-Glo, 60 h; hits give low values; AID 818; 140,000 tested, 1.5% active; viability, % at 10 µM;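 active = viability at or under a set limit, the compound median less 4 SD, cut at about 6% in these data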;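 also: 0% = Hyamine 1622 control at 20 µM and 100% = untreated cell control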
HUVEC inhibit = human endothelial cell proliferation inhibition; HUVEC proliferation, CellTiter-Glo luminescence, 72 h; hits give low values; viability, % at 10 µM (by protocol); 86,000 tested, 1.1% active; AID 648;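 active = viability at or below 30%; inactive = viability above 30%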;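 also: 100% = median luminescence of DMSO-only cell control wells on each plate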
PTEN del growth = PTEN-deleted cell growth suppression; HCT116 PTEN-null viability, CellTiter-Glo, 60 h; hits give low values; viability, % at 10 µM; AID 827; 140,000 tested, 1.2% active;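 active = viability at or below a set limit, 4 SD under the median of all tested compounds, cut at about 3.7% in these data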;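 also: PTEN knockout HCT116 line with beta catenin targeted HCT116 as companion control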
The depositor's hits bear a star. This excerpt belongs to a sample that is enriched for hits.

For Cc1nc(NC(=O)c2ccccc2)sc1-c1csc(Nc2ccc(Cl)cc2)n1 the results were HCT116 bCat-KO 81 and PTEN del growth 69.
`COc1ccc(O)c(-c2cc(-c3cccc(Br)c3)n[nH]2)c1` gave Fibroblast inh 96, H69AR inhibit 36*, HCT116 bCat-KO 14, HUVEC inhibit 43 and PTEN del growth 37.
`COc1ccc2cc(C(c3nnnn3Cc3ccccc3)N3CCCCCC3)c(=O)[nH]c2c1` (stereo not drawn) gave Fibroblast inh 100, H69AR inhibit 67 and HUVEC inhibit 85.
Screening Cn1c(SCC(=O)N/N=C/c2ccc([N+](=O)[O-])s2)nnc1-c1ccc(Cl)cc1 returned HCT116 bCat-KO 1.9* and PTEN del growth 1.6*.
For c1cnn(-c2nc(N3CCOCC3)nc(N3CCOCC3)n2)c1 the results were Fibroblast inh 49*, H69AR inhibit 77, HCT116 bCat-KO 61, HUVEC inhibit 58 and PTEN del growth 66.
`CC(C)CSc1nc2c(c(=O)[nH]c(=O)n2C)n1CCc1ccccc1` gave Fibroblast inh 85, H69AR inhibit 98, HCT116 bCat-KO 58, HUVEC inhibit 77 and PTEN del growth 69.
`CC(C(=O)N1CCc2ccccc21)N1CCc2ccccc2C1` (stereo not drawn) gave HCT116 bCat-KO 88 and PTEN del growth 80.
For CCC(=O)NC(=S)Nc1cccc(-c2nc3ncccc3o2)c1 the results were HCT116 bCat-KO 108 and PTEN del growth 99.
COc1cc2c(=O)n(Cc3ccccc3)c(=O)n(CC(=O)NCC3CCCO3)c2cc1OC (stereo not drawn) was read as HCT116 bCat-KO 85 and PTEN del growth 101.
For O=C1c2ccccc2C(=O)N1c1ccc(-c2nc3ccccc3o2)cc1 the results were Fibroblast inh 113, H69AR inhibit 82, HCT116 bCat-KO 89, HUVEC inhibit 91 and PTEN del growth 73.
`Cc1c(CN(C)C(=O)c2sc3cc(Cl)ccc3c2Cl)cnn1C` gave Fibroblast inh 100, H69AR inhibit 77, HCT116 bCat-KO 15, HUVEC inhibit 21* and PTEN del growth 24.
Screening O=C(Nc1cccc(C(F)(F)F)c1)C12CC3CC(CC(C3)C1)C2 returned Fibroblast inh 98, H69AR inhibit 79, HCT116 bCat-KO 0.9*, HUVEC inhibit 88 and PTEN del growth 1.0*.
Cc1ccc(S(=O)(=O)N2CCN(C(=O)COc3ccc(NC(=O)c4ccco4)cc3)CC2)cc1 was read as Fibroblast inh 106, H69AR inhibit 37*, HCT116 bCat-KO 90, HUVEC inhibit 88 and PTEN del growth 82.
For Cn1c(SCC(=O)N2CCCCCC2)nc2c([nH]c3ccccc32)c1=O the results were Fibroblast inh 67, H69AR inhibit 38*, HCT116 bCat-KO 85, HUVEC inhibit 81 and PTEN del growth 92.
`Cc1cccc(C)c1NC(=O)CN1N=NC2C(=O)N(c3cccc(Cl)c3)C(=O)C21` (stereo not drawn) gave HCT116 bCat-KO 88 and PTEN del growth 91.
O=c1c2ccccc2nc(/C=C/c2ccc([N+](=O)[O-])o2)n1CCCO was read as HCT116 bCat-KO 1.5* and PTEN del growth 1.3*.
For O=c1[nH]c(Nc2nc3ccccc3o2)nc2c1CCCC2 the results were Fibroblast inh 5.6*, H69AR inhibit 17*, HCT116 bCat-KO 3.3*, HUVEC inhibit 55 and PTEN del growth 2.8*.
Screening CN1/C(=C/C(=O)c2cccs2)Sc2ccccc21 returned Fibroblast inh 90, H69AR inhibit 47, HCT116 bCat-KO 65, HUVEC inhibit 74 and PTEN del growth 64.
`O=c1[nH][nH]c(-c2ccccc2O)c1C(C[N+](=O)[O-])c1cccc(Cl)c1` (stereo not drawn) gave HCT116 bCat-KO 5.9* and PTEN del growth 8.
For Oc1ccccc1C1Nc2cccc3cccc(c23)N1 the results were Fibroblast inh 88, H69AR inhibit 34*, HCT116 bCat-KO 88, HUVEC inhibit 78 and PTEN del growth 102.
Cc1cccc(C)c1N(CC(O)Cn1c2ccccc2c2ccccc21)S(C)(=O)=O (stereo not drawn) was read as Fibroblast inh 86, H69AR inhibit 21*, HCT116 bCat-KO 50, HUVEC inhibit 66 and PTEN del growth 44.
